Screening data (PubChem)
Shown are actives, neighbours in structure and some others; about 2.2% of the full set was active somewhere.
Efflux pump mplx – blocks antifungal efflux pumps in multiplex yeast assay; S. cerevisiae Candida pump triplex, Nile Red efflux; inhibition, % at 10 µM; hit rate 0.44% among 330,000; AID 485275;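 active = plate passing quality check with inhibition over a set limit, or well fluorescence over plate mean plus 4 SD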;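 also: Nile Red retained in pooled yeast measured as flow cytometry median fluorescence; 0% = buffer negative control and 100% = Enniatin B positive control; higher means more Nile Red kept so more efflux inhibition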
T cruzi inh – T. cruzi replication inhibition; inhibition, % (test concentration not listed); hit rate 1.4% among 300,000; T. cruzi beta-gal in NIH3T3, luminescence, 90 h;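 active = mean inhibition across valid replicates above about 55%, limit read from the data; inconclusive = mean below that limit but half or more replicates reach it; inactive = mean below it, under half of replicates reach it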;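 also: signal also drops with host cell toxicity which is not excluded here; 0% = plate median of DMSO wells and 100% = zero luminescence signal; higher percent means less beta-gal luminescence so fewer parasites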
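assay system = mouse NIH/3T3 fibroblasts infected with β-gal-expressing T. cruzi Tulahuen C4 | input = 5,000 NIH/3T3 host cells per well | buffer or medium = DMEM plus 2% FBS | timing = 3 h host attachment, then at least 90 h co-culture | measured by = GalScreen luminescence, 60 min | evaluation = luminescence reflecting intracellular parasite burden, expressed as percent inhibition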
PolyA inhibitor – yeast polyadenylation inhibition; S. cerevisiae SKY197-pL101 polyadenylation reporter, beta-gal luminescence; efflux-impaired pdr1/pdr3 knockout yeast; score 100 = 6 SD above DMSO; activity score, % at 12 µM; hit rate 0.02% among 300,000; AID 1875;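 active = lowest replicate activity score at least 50, where 100 means six control SD above control mean; inconclusive = lowest score under 50 but half or more replicates reach 50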;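 also: yeast exposed to compound for 9 h at 30 °C; higher score means more reporter readthrough which indicates perturbed polyadenylation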
AI-2 QS modul – Vibrio harveyi AI-2 quorum sensing modulation; Vibrio harveyi JMH597 AI-2 luminescence/OD600 ratio, 9 h; stronger effect = lower value; strain lacks LuxN and CqsS sensors; 0 = neutral-control median; activity change, % at 7.5 µM; hit rate 0.4% among 300,000; AID 2094; in the data active = activity change below about -75%, passing the limit was not always enough; inconclusive = no clear call, values can overlap the other calls;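 also: luminescence divided by OD600 gain over 9 h not by final OD600 alone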
HDAC3 inhib – inhibitors of human histone deacetylase 3 | inhibition, % at 8.3 µM | O15379 | hit rate 0.15% among 320,000 | recombinant HDAC3, fluorogenic peptide/trypsin coupled, fluorescence | AID 2718; in the data active = inhibition above about 26%, passing the limit was not always enough; inconclusive = no clear call, values can overlap the other calls
Target sequence (O15379 whole entry, looked up): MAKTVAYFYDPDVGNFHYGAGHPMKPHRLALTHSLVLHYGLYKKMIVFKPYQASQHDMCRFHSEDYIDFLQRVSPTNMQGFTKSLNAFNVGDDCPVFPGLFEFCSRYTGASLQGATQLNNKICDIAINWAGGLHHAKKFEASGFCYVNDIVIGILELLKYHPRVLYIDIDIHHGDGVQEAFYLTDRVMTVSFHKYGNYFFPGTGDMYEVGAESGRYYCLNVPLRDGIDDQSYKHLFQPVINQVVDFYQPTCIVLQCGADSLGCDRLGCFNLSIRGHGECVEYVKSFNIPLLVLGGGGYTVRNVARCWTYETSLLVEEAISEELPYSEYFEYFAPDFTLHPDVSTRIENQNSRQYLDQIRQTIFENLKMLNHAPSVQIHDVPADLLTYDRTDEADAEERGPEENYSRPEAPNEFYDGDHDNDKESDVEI
Cmpd fluor yeast – flagged as fluorescent in efflux inhibitor counter-screen; hit rate 4% among 1,700; shares compounds with Efflux pump mplx; fluorescence ratio to DMSO, % at 10 µM; S. cerevisiae AD/pABC3, compound fluorescence, flow cytometry; AID 588517;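 active = fluorescence ratio to DMSO above its plate's cutoff, the plate mean ratio plus 5 SD, cut at about 210% in these data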;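 also: unstained yeast with no Nile Red so the signal is compound autofluorescence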
Mdr1 pump inh – blocks the Candida albicans Mdr1 efflux pump in yeast. shares compounds with Efflux pump mplx. S. cerevisiae AD/CaMDR1, Nile Red efflux, flow cytometry. inhibition, % at 10 µM. hit rate 1% among 1,700. AID 588518; in the data active = inhibition above about 26%;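 also: 0% = DMSO vehicle and 100% = reference inhibitor; higher means more Nile Red retained so more efflux inhibition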
Cdr2 pump inh – blocks the Candida albicans Cdr2 efflux pump in yeast; shares compounds with Efflux pump mplx; S. cerevisiae AD/CaCDR2, Nile Red retention, flow cytometry; Nile Red retention ratio vs DMSO, % at 10 µM; hit rate 4% among 1,700; AID 588520; in the data active = Nile Red retention ratio vs DMSO above about 190%;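 also: higher ratio means more blocking of Cdr2 efflux of the dye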
CaCdr1 efflux inh – inhibitors of Candida albicans Cdr1 efflux pump. shares compounds with Efflux pump mplx. S. cerevisiae AD/CaCDR1, Nile Red efflux, flow cytometry. inhibition, % at 10 µM. hit rate 1% among 1,700. AID 588522;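 active = inhibition above the screen-wide mean plus twice its standard deviation, cut at about 32% in these data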
Active calls of the source: *.

`c1ccc(C2=Nc3cccnc3C(c3ccccc3)=NN2)cc1` gave Efflux pump mplx 0.0, T cruzi inh 3.9, PolyA inhibitor -4.2 and HDAC3 inhib 2.2.
`O=C(CCS(=O)(=O)c1cc2c(cc1Cl)NC(=O)CO2)NCc1ccc(F)cc1` gave Efflux pump mplx -0.1, T cruzi inh 0.6, PolyA inhibitor -17.0, AI-2 QS modul 30.4 and HDAC3 inhib 5.1.
N#CC(C#N)=C1C=C2C=C(N3CCCCCC3)CCC2CC1 (configuration not stated) was read as T cruzi inh 29.9, PolyA inhibitor -1.9, AI-2 QS modul 30.4, Cmpd fluor yeast 258.5*, Mdr1 pump inh 1.6, Cdr2 pump inh 271.3* and CaCdr1 efflux inh 0.8.
For CC(Cc1ccccc1)NC(=O)c1cc([N+](=O)[O-])ccc1Cl (configuration not stated) the results were Efflux pump mplx -0.1, T cruzi inh 6.1, PolyA inhibitor -0.5, AI-2 QS modul -13.1 and HDAC3 inhib -3.1.
For O=C(CN1C(=O)NC2(CCCc3ccccc32)C1=O)Nc1cc(F)ccc1F (configuration not stated) the results were Efflux pump mplx -0.1, T cruzi inh -3.3, PolyA inhibitor -2.5, AI-2 QS modul -50.3 and HDAC3 inhib -0.6.
Screening CCN(CC)C(=O)CSc1nnc(-c2ccncc2)n1N returned Efflux pump mplx 5.9*, T cruzi inh -10.7, PolyA inhibitor 14.2, AI-2 QS modul 8.8, HDAC3 inhib 3.2, Cmpd fluor yeast 109.5, Mdr1 pump inh 0.2, Cdr2 pump inh 97.7 and CaCdr1 efflux inh 1.0.
Screening CSCCC(NC(=O)c1ccccc1Cl)C(=O)N(C)Cc1cccs1 (configuration not stated) returned Efflux pump mplx 5.5*, T cruzi inh 0.1, PolyA inhibitor 4.1, AI-2 QS modul -3.0, HDAC3 inhib 6.9, Cmpd fluor yeast 101.1, Mdr1 pump inh 0.0, Cdr2 pump inh 106.3 and CaCdr1 efflux inh 0.1.
Screening CC(C)(C)OC(=O)[C@H](Cc1ccccc1)NC(=O)c1nc[nH]c1C(=O)NCCCCCN returned Efflux pump mplx 0.0, T cruzi inh -1.4, PolyA inhibitor -13.4, AI-2 QS modul 17.4 and HDAC3 inhib 1.7.
`Cc1occc1C(=O)N(C)CC1CCCN(CCc2ccccc2F)C1` (configuration not stated) gave Efflux pump mplx 5.0*, T cruzi inh 35.5, PolyA inhibitor 10.4, AI-2 QS modul inconclusive, HDAC3 inhib -3.1, Cmpd fluor yeast 112.7, Mdr1 pump inh 0.0, Cdr2 pump inh 89.3 and CaCdr1 efflux inh 0.1.
For COc1cc(OC)nc(NC(=O)COC(=O)c2cccc(Cl)c2)n1 the results were Efflux pump mplx -0.2, T cruzi inh -10.1, PolyA inhibitor 0.5, AI-2 QS modul 18.6 and HDAC3 inhib 8.2.
`CCOc1ccc(NC(=O)C2CC(=O)N(c3ccccc3F)C2)cc1` (configuration not stated) gave Efflux pump mplx 0.5, T cruzi inh 7.9, PolyA inhibitor -0.5, AI-2 QS modul 13.2 and HDAC3 inhib -3.3.
COc1cc(/C=C2\SC(=S)N(NS(=O)(=O)c3ccc(C)cc3)C2=O)ccc1O was read as Efflux pump mplx 0.0, T cruzi inh -3.5, PolyA inhibitor inconclusive, AI-2 QS modul 136.1, Cmpd fluor yeast 116.8, Mdr1 pump inh 0.1, Cdr2 pump inh 109.4 and CaCdr1 efflux inh 0.0.
O=C(CSc1nnc(SCc2cccc3ccccc23)s1)Nc1ccc(C(=O)O)cc1 was read as Efflux pump mplx 0.1, T cruzi inh -6.2, PolyA inhibitor 14.9, AI-2 QS modul 26.1 and HDAC3 inhib 6.7.
For COc1ccc(/C=C2\SC(=O)N(CCCC(=O)Nc3ccc(C(=O)O)cc3)C2=O)cc1OC the results were Efflux pump mplx 3.5, T cruzi inh -6.3, PolyA inhibitor 2.2, AI-2 QS modul 27.6 and HDAC3 inhib 1.2.
